Data on 29 molecules can be found in ChEMBL document CHEMBL4229495 (Bioorg Med Chem, 2018).

pIC50: −log10 of the molar value.

Data set [1] addresses T1, Tyrosyl-DNA phosphodiesterase 1 (Homo sapiens, UniProt Q9NUW8). In words: Inhibition of recombinant Tdp1 (unknown origin) using 5'-(5,6 FAM-aac gtc agg gtc ttc c-BHQ1)-3' as substrate measured every 55 secs for 8 mins by fluorimetric assay.
A short description of data set [2]: Cytotoxicity against HEK293 cells after 72 hrs by MTT assay. The note with it: human. The class given is cell-based. A digest of the protocol: (§1)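 Cells seeded at ~2000 per well and grown 24 h at 37 °C, 5% CO2 in IMDM with 10% FBS plus penicillin/streptomycin. Then exposed to the compound (1 to 100 µM) for 72 h. Viability read by MTT as A570 versus DMSO control. CC50 interpolated from the dose-response curve. Mean ± SD of triplicates.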

Data set [3] relates to A549. In words: Potentiation of topotecan-induced cytotoxicity against human A549 cells assessed as topotecan CC50 at 1 uM after 72 hrs by MTT assay (reference value: 111 +/- 27 nM). In kind it is functional. The note with it: A549, 72 h.
In data set [4] the test system is Tdp1. In words: Selectivity index, ratio of CC50 for human A549 cells to IC50 for recombinant Tdp1 (unknown origin) using 5'-(5,6 FAM-aac gtc agg gtc ttc c-BHQ1)-3' as substrate. The class given is toxicity. The settings on record: A549 cells (CC50) and recombinant Tdp1 (IC50), probe 5'-(5,6 FAM-aac gtc agg gtc ttc c-BHQ1)-3'.
Data set [5] in a line: Cytotoxicity against human A549 cells after 72 hrs by MTT assay. In kind it is cell-based. A digest of the protocol:
as §1

Data set [6] has as its system Tdp1. In words: Selectivity index, ratio of CC50 for HEK293 cells to IC50 for recombinant Tdp1 (unknown origin) using 5'-(5,6 FAM-aac gtc agg gtc ttc c-BHQ1)-3' as substrate. The note with it: human, HEK293 cells (CC50) and recombinant Tdp1 (IC50), probe 5'-(5,6 FAM-aac gtc agg gtc ttc c-BHQ1)-3'. The class given is toxicity.
Data set [7] concerns the target T1, Tyrosyl-DNA phosphodiesterase 1. In words: Inhibition of recombinant Tdp1 (unknown origin) using 5'-([32P]-aac gtc agg gtc ttc c-tyrosine)-3' as substrate measured after 5 mins by electrophoresis method.
Data set [8] has the same target. In words: Inhibition of recombinant Tdp1 (unknown origin) using 5'-([32P]-aac gtc agg gtc ttc c-BHQ1)-3' as substrate measured after 20 mins by electrophoresis method.
Data set [9] has as its system HEK293. In words: Potentiation of topotecan-induced cytotoxicity against HEK293 cells assessed as fold reduction in topotecan CC50 at 1 uM after 72 hrs by MTT assay relative to topotecan alone. In kind it is cell-based. The settings on record: human, hek293, 72 h. A digest of the protocol:
(§2)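 A-549 or HEK-293 cells (~2000/well) preincubated 24 h at 37 °C in IMDM with 10% FBS, penicillin/streptomycin, 5% CO2. Then treated with varied topotecan concentrations with or without inhibitor at 1 µM for 72 h. Viability read by MTT (A570) against DMSO control. Topotecan CC50 interpolated from dose-response curves, mean ± SD of triplicates.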

Data set [10] deals with A549. In words: Potentiation of topotecan-induced cytotoxicity against human A549 cells assessed as fold reduction in topotecan CC50 at 1 uM after 72 hrs by MTT assay relative to topotecan alone. The class given is functional. A digest of the protocol:
as §2

T1 sequence (Q9NUW8 whole entry): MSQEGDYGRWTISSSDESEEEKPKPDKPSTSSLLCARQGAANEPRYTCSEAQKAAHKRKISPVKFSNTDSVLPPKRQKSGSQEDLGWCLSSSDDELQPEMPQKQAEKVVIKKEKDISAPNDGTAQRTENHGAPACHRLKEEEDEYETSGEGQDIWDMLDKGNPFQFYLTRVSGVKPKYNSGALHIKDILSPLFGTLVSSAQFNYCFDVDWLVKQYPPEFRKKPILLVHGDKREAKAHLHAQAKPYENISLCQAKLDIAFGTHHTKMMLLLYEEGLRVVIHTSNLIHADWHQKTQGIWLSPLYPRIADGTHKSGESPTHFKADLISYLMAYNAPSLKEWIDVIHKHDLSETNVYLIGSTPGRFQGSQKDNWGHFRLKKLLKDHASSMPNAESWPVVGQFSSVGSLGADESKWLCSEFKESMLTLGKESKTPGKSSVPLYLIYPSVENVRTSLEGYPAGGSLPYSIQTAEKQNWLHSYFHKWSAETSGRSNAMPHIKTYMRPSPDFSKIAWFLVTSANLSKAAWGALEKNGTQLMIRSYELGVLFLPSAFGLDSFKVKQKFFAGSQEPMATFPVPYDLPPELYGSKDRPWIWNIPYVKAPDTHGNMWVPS

Regarding `COc1ccccc1/C=C1\Oc2c(C)c(O)c3c(c2C1=O)OC1=CC(O)=C(C(C)=O)C(=O)[C@@]13C`, in data set [1], the pIC50 was 6.41.
Take `CC(=O)C1=C(O)C=C2Oc3c4c(c(C)c(O)c3[C@@]2(C)C1=O)O/C(=C\c1ccc(Br)cc1)C4=O`: the CC50 at 72 h in [2] worked out at 14600 nM; in data set [5], 10000 nM. Further, the cytotoxic concentration (CC50) in data set [3] was 162 nM. Moreover, the selectivity ratio in [4] worked out at 66.7; in [6], 97.3.
Regarding `CC(=O)C1=C(O)C=C2Oc3c4c(c(C)c(O)c3[C@@]2(C)C1=O)O/C(=C\c1ccncc1)C4=O`, the negative logarithm of the IC50 (pIC50) in data set [1] is 6.09.
Consider `CC(=O)C1=C(O)C=C2Oc3c4c(c(C)c(O)c3[C@@]2(C)C1=O)O/C(=C\c1cccnc1)C4=O`, for which the pIC50 in [1] was 6.35.
Same read-out and setting: with `CC(=O)C1=C(O)C=C2Oc3c4c(c(C)c(O)c3[C@@]2(C)C1=O)O/C(=C\c1sccc1C)C4=O` the figure was 6.20.
Same read-out and setting: the figure for `CC(=O)C1=C(O)C=C2Oc3c4c(c(C)c(O)c3[C@@]2(C)C1=O)O/C(=C\c1ccccc1)C4=O` is 6.14.
The same measure, in the same setting: the figure for `CC(=O)C1=C(O)C=C2Oc3c4c(c(C)c(O)c3[C@@]2(C)C1=O)O/C(=C\c1ccc(C)s1)C4=O` is 6.08.
`CC(=O)C1=C(O)C=C2Oc3c4c(c(C)c(O)c3[C@@]2(C)C1=O)O/C(=C\c1ccccn1)C4=O`: in data set [1], the negative logarithm of the IC50 (pIC50) was 6.07.
On the same count and under the same terms, with `CC(=O)C1=C(O)C=C2Oc3c4c(c(C)c(O)c3[C@@]2(C)C1=O)O/C(=C\c1ccc(Cl)cc1)C4=O` the figure was 5.91; with `CC(=O)C1=C(O)C=C2Oc3c4c(c(C)c(O)c3[C@@]2(C)C1=O)O/C(=C\c1ccc(O)cc1)C4=O`, 5.80.
`CC(=O)C1=C(O)C=C2Oc3c4c(c(C)c(O)c3[C@@]2(C)C1=O)O/C(=C\c1cc(Br)cc(Br)c1)C4=O`: the negative logarithm of the IC50 (pIC50) is 6.28 in [1], 5.40 in data set [7] and 6.19 in data set [8].
Regarding `CC(=O)C1=C(O)C=C2Oc3c4c(c(C)c(O)c3[C@@]2(C)C1=O)O/C(=C\c1cc(Br)cs1)C4=O`, the pIC50 in [1] is 6.22.
In the case of `CC(=O)C1=C(O)C=C2Oc3c4c(c(C)c(O)c3[C@@]2(C)C1=O)O/C(=C\c1ccc(Br)s1)C4=O`, the fold change (FC) was 2 to 4 in data set [9] and 2 in data set [10]. In data set [1], the pIC50 was 7.20. Moreover, the figures for the CC50 at 72 h in [2] and in data set [5] were 15700 nM and 8700 nM, respectively. Besides, the CC50 in data set [3] was determined as 47 nM. Also, the selectivity ratio in data set [4] stood at 138; in [6], 249.
With `CC(=O)C1=C(O)C=C2Oc3c4c(c(C)c(O)c3[C@@]2(C)C1=O)O/C(=C\c1ccc(F)cc1)C4=O`, in data set [1], the pIC50 was 6.01.
Same read-out and setting: the figure for `CC(=O)C1=C(O)C=C2Oc3c4c(c(C)c(O)c3[C@@]2(C)C1=O)O/C(=C\c1ccc[nH]1)C4=O` is 5.44; for `CC(=O)C1=C(O)C=C2Oc3c4c(c(C)c(O)c3[C@]2(C)C1=O)O/C(=C\c1ccc(Br)s1)C4=O` it is 7.09.
In the case of `COc1ccc(/C=C2\Oc3c(C)c(O)c4c(c3C2=O)OC2=CC(O)=C(C(C)=O)C(=O)[C@@]24C)cc1`, the pIC50 in data set [1] was 6.47. Further, the CC50 at 72 h is 15800 nM in data set [2] and 8300 nM in data set [5]. The CC50 in data set [3] is 90 nM. In addition, the figures for the selectivity ratio in [4] and in data set [6] were 24.4 and 46.5, respectively.
As for `CC(=O)C1=C(O)C=C2Oc3c4c(c(C)c(O)c3[C@@]2(C)C1=O)O/C(=C\c1ccco1)C4=O`, in data set [1], the pIC50 was 5.26.
In the case of `COc1ccc(/C=C2\Oc3c(C)c(O)c4c(c3C2=O)OC2=CC(O)=C(C(C)=O)C(=O)[C@@]24C)cc1OC`, the negative logarithm of the IC50 (pIC50) in [1] was 5.99.
Take `CC(=O)C1=C(O)C=C2Oc3c4c(c(C)c(O)c3[C@@]2(C)C1=O)O/C(=C\c1ccc(C)o1)C4=O`: the pIC50 in data set [1] was 6.80. Besides, the 50% cytotoxic concentration (CC50) at 72 h in [2] and in data set [5] was over 50000 nM throughout. Also, the CC50 in data set [3] amounted to 40 nM. In [10], the “fold change (FC)” value is listed as 2. Also, the selectivity ratio in data set [4] and in [6] was over 300 each time.
Regarding `CC(=O)C1=C(O)C=C2Oc3c4c(c(C)c(O)c3[C@@]2(C)C1=O)O/C(=C\C1CCCCC1)C4=O`, the pIC50 in data set [1] was under 4.82.
Regarding `CC(=O)C1=C(O)C=C2Oc3c4c(c(C)c(O)c3[C@@]2(C)C1=O)O/C(=C\c1cc(C(C)(C)C)cc(C(C)(C)C)c1O)C4=O`, the pIC50 in data set [1] is 7.60. The values for the CC50 at 72 h in [2] and in data set [5] were 14500 nM and 6800 nM, respectively. The CC50 in [3] worked out at 558 nM. In addition, the selectivity ratio in data set [4] came out at 272.
`CC(=O)C1=C(O)C=C2Oc3c4c(c(C)c(O)c3[C@@]2(C)C1=O)O/C(=C\c1ccsc1)C4=O`: the pIC50 in data set [1] is 5.48.
Consider `CC(=O)C1=C(O)C=C2Oc3c4c(c(C)c(O)c3[C@@]2(C)C1=O)O/C(=C\c1cccs1)C4=O`, for which the negative-log IC50 (pIC50) in data set [1] was 6.05.
Consider `CC(=O)C1=C(O)C=C2Oc3c4c(c(C)c(O)c3[C@@]2(C)C1=O)O/C(=C\c1ccoc1)C4=O`, for which the pIC50 in [1] is 5.17.
As to `CC(=O)C1=C(O)C=C2Oc3c4c(c(C)c(O)c3[C@@]2(C)C1=O)O/C(=C\c1cccc(Br)c1)C4=O`, the pIC50 in data set [1] is 6.63. Moreover, the 50% cytotoxic concentration (CC50) at 72 h in data set [2] came to 14500 nM; in data set [5], 11400 nM. For the same molecule, the CC50 in data set [3] stood at 132 nM. The selectivity ratio was found to be 49.1 in data set [4] and 62.5 in data set [6].
For the molecule `CC(=O)C1=C(O)C=C2Oc3c4c(c(C)c(O)c3[C@]2(C)C1=O)O/C(=C\c1cc(C(C)(C)C)cc(C(C)(C)C)c1O)C4=O`, the pIC50 in data set [1] is 7.19.
For `CC(=O)C1=C(O)C=C2Oc3c4c(c(C)c(O)c3[C@@]2(C)C1=O)O/C(=C\c1ccccc1Br)C4=O`, the negative-log IC50 (pIC50) in [1] was 6.64. In addition, the cytotoxic concentration (CC50) at 72 h in data set [2] worked out at 15900 nM; in data set [5], 4560 nM. The 50% cytotoxic concentration (CC50) in [3] came out at 48 nM. Moreover, in [10], the “fold change (FC)” value came to 2. Further, the selectivity ratio in [4] came to 19.8; in data set [6], 69.1.
Take `COc1ccc(/C=C2\Oc3c(C)c(O)c4c(c3C2=O)OC2=CC(O)=C(C(C)=O)C(=O)[C@@]24C)c(OC)c1OC`: the pIC50 in data set [1] is 6.47. Moreover, the CC50 at 72 h is 20000 nM in [2] and 4600 nM in [5]. Moreover, the CC50 in data set [3] was 48 nM. Further, the “fold change (FC)” value in [10] came to 2. Moreover, the results for the selectivity ratio in data set [4] and in data set [6] were 13.5 and 58.8, respectively.
